Experimental findings from ChEMBL document CHEMBL1126834, “Chemistry, binding affinities, and behavioral properties of a new class of "antineophobic" mitochondrial DBI receptor complex (mDRC) ligands” (J Med Chem, 1993) are described below.

Each structure is given as a SMILES string. “And” between values parts separate entries of the source, which are not always exact repeats. Identical values can stand only once. Bounds are passed on as bounds.

Experiment [1] has as its target Adrenergic receptor alpha. Put plainly: Inhibitory activity by measuring its ability to displace [3H]clonidine from alpha-adrenergic receptor in rat brain. It is filed as tissue-based.
Experiment [2] has as its system Rattus norvegicus. The experiment in a line: Tested for antineophobic activity using the elevated plus maze test administered at 51 umol/kg perorally in rats. It counts as functional.
A short description of experiment [3]: Inhibitory activity by measuring its ability to displace [3H]spiperone from dopamine or serotonin 5-HT-1 receptors in rat brain. It is filed as tissue-based.
The target in experiment [4] is Cannabinoid receptor 1 (Rattus norvegicus, UniProt P20272). The experiment in a line: Inhibitory activity, measured by displacement [3H]CP-55940 from cannabinoid receptor (CB1) in rat brain. It counts as tissue-based.
Cannabinoid receptor 1, sequence (P20272 whole entry): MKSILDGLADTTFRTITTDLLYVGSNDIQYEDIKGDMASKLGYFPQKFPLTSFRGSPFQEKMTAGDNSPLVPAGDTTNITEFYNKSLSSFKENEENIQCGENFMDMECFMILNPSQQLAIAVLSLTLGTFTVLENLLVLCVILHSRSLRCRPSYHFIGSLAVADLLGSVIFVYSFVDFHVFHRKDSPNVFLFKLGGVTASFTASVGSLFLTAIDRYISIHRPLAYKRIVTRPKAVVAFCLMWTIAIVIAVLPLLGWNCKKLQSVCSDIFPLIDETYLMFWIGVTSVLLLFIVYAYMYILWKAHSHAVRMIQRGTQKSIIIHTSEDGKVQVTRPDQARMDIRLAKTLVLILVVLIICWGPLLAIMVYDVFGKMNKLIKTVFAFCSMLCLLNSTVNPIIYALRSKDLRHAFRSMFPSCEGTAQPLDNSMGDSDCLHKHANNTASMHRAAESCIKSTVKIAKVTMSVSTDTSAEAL
Experiment [5] in a line: Inhibitory activity by measuring its ability to displace [3H]glycine from glycine receptor in rat brain. It is filed as tissue-based.
Experiment [6] concerns the target GABA-A receptor; anion channel. Put plainly: Inhibitory activity at GABA A receptor, measured by the ability to displace [3H]GABA from GABA A receptor in rat brain. It is filed as tissue-based.
For experiment [7], the target named is GABA-A receptor; anion channel. The experiment in a line: Inhibitory activity at GABA A receptor, measured by the ability to displace [3H]flumazenil from GABA A receptor in rat brain. It counts as tissue-based.
Experiment [8] deals with Adrenergic receptor beta (Rattus norvegicus, UniProt P18090+P10608+P26255). The experiment in a line: Inhibitory activity by measuring its ability to displace [125I]pindolol from beta-adrenergic receptor in rat brain. It is filed as tissue-based.
For experiment [9], the target named is GABA-A receptor; anion channel. Put plainly: Inhibitory activity at GABA A receptor, measured by the ability to displace [35S]TBPS from GABA A receptor in rat brain. It is filed as tissue-based.
Experiment [10] addresses Adrenergic receptor alpha. The experiment in a line: Inhibitory activity by measuring its ability to displace [3H]WB-4101 from alpha-adrenergic receptor in rat brain. It is filed as tissue-based.
Experiment [11] deals with Opioid receptor (Rattus norvegicus, UniProt P33533+P34975+P33535). The experiment in a line: Inhibition of [3H]naxolone binding to opiate receptors in rat brain. It is filed as tissue-based.
Experiment [12] deals with Serotonin 2 (5-HT2) receptor (Rattus norvegicus). The experiment in a line: Inhibitory activity by measuring its ability to displace [3H]ketanserin from serotonin receptor in rat brain.
The target in experiment [13] is Sigma receptor (Rattus norvegicus). Put plainly: Tested for inhibitory activity by measuring its ability to displace [3H]3-PPP from sigma receptor in rat brain.
Experiment [14] concerns the target T1, Gastrin/cholecystokinin type B receptor (Rattus norvegicus, UniProt P30553).
T1 sequence (P30553 whole entry): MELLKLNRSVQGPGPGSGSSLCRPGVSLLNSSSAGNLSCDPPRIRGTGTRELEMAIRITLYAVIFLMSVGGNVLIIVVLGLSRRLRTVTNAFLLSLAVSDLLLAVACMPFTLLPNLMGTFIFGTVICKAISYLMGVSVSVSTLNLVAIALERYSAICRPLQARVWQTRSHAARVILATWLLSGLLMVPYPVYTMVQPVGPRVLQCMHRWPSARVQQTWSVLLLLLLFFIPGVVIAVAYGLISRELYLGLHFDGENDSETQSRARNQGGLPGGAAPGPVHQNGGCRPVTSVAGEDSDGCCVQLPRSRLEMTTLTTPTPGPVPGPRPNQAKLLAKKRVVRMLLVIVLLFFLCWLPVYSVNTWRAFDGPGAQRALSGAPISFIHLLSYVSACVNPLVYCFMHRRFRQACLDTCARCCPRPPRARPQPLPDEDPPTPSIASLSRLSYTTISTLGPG
Put plainly: Inhibitory activity by measuring its ability to displace [3H]L-365260 from cholecystokinin receptor in rat brain. It counts as tissue-based.

Experiment [15] has as its target Glutamate NMDA receptor. The experiment in a line: Inhibitory activity by measuring its ability to displace [3H]-MK-801 from glutamate(NMDA) receptor in rat brain. It counts as tissue-based.
Experiment [16] concerns the target Translocator protein (Rattus norvegicus, UniProt P16257). The experiment in a line: Binding affinity against mitochondrial DBI complex (peripheral benzodiazepine receptor) using primary cultures of glial cells. The procedure, abridged: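 Glia from cerebella of 8-day-old Sprague–Dawley rat pups, trypsin-dissociated and grown 14 days (~95% astroglia). Cells lysed in 50 mM Hepes pH 7.4, 4 μg protein per tube. Incubated with [3H]4'-chlorodiazepam and competitor for 90 min at 4 °C, then filtered. Nonspecific binding defined with 10 μM 4'-chlorodiazepam. Triplicate competition curves; IC50 by nonlinear regression, converted to Ki (Bylund–Yamamura).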

The nature of experiment [17]: Inhibitory activity at GABA B receptor, measured by the ability to displace [3H]baclofen from GABA B receptor in rat brain. It counts as tissue-based.
In experiment [18] the target is GABA-A receptor; anion channel. Put plainly: Inhibitory activity at GABA A receptor, measured by the ability to displace [3H]zolpidem from GABA A receptor in rat brain. It counts as tissue-based.
Experiment [19] in a line: Tested for inhibitory activity by measuring its ability to displace [3H]AMPA from glutamate (non-NMDA) receptor in rat brain. It is filed as tissue-based.
Experiment [20] deals with Adrenergic receptor alpha. Put plainly: Displacement of [3H]clonidine from alpha-adrenergic receptor in rat brain. It counts as tissue-based.
For experiment [21], the system named is Rattus norvegicus. The experiment in a line: Tested for antineophobic activity using the elevated plus maze test administered at 59 umol/kg perorally in rats. It is filed as functional.
The test system of experiment [22] is Rattus norvegicus. The experiment in a line: Tested for antineophobic activity using the elevated plus maze test administered at 40 umol/kg perorally in rats. It is filed as functional.
The subject of experiment [23] is Rattus norvegicus. Put plainly: Tested for antineophobic activity using the elevated plus maze test administered at 78 umol/kg perorally in rats. It is filed as functional.
Experiment [24] concerns Rattus norvegicus. The experiment in a line: Tested for antineophobic activity using the elevated plus maze test administered at 53 umol/kg perorally in rats. It is filed as functional.
For experiment [25], the system named is Rattus norvegicus. Put plainly: Tested for antineophobic activity using the elevated plus maze test administered at 71 umol/kg perorally in rats. It counts as functional.
The subject of experiment [26] is Rattus norvegicus. Put plainly: Tested for antineophobic activity using the elevated plus maze test administered at 55 umol/kg perorally in rats. It counts as functional.
In experiment [27] the test system is Rattus norvegicus. The experiment in a line: Tested for antineophobic activity using the elevated plus maze test administered at 57 umol/kg perorally in rats. It is filed as functional.
In experiment [28] the test system is Rattus norvegicus. The experiment in a line: Tested for antineophobic activity administered at 225 umol/kg perorally in adrenalectomized/castrated rats. It counts as functional. The procedure, abridged:
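Rats of 175–200 g were adrenalectomized and castrated 3 days before the elevated plus maze. Drug was suspended in 1% DMSO/H2O and given by oral gavage 1 h before the test. […] was scored; n = 10 rats, mean ± SEM.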

The term IC50 denotes the concentration needed to halve the response being measured. Read a high IC50 as lower potency. In general, Ki refers to the dissociation constant of the complex between target and ligand, obtained from inhibition or displacement. Read a high Ki as a looser hold on the target.

Translocator protein, sequence (P16257 whole entry, looked up): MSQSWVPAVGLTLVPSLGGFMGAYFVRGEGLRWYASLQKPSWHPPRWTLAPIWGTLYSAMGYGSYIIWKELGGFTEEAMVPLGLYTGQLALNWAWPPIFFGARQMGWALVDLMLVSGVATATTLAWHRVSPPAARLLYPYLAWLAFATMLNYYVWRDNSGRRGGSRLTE

`CCCCCCN(CCCCCC)C(=O)Cc1c(-c2ccc(Cl)cc2)[nH]c2ccc(Cl)cc12`: the IC50 in [1], in experiment [3], in experiment [4], in [5], in [6] and in experiment [7] was greater than 1000 nM throughout. In addition, the half-inhibitory concentration (IC50) in experiment [8], in experiment [9], in experiment [10], in experiment [11], in experiment [12] and in [13] was greater than 1000 nM each time. The 50% inhibitory concentration (IC50) in experiment [14], in [15], in experiment [17], in experiment [18] and in experiment [19] was greater than 1000 nM in each case. For the same molecule, the No. of entries in experiment [2] is 2.3. In experiment [2], the Time came to 5.3%. For the same molecule, affinity in experiment [16] was put at a Ki of 3.6 nM.

With `CCCCCCN(CCCCCC)CCc1c(-c2ccc(F)cc2)[nH]c2ccccc12`, the IC50 in [3], in experiment [20], in experiment [4], in experiment [5], in experiment [6] and in experiment [7] was greater than 1000 nM throughout. For the same molecule, the 50% inhibitory concentration (IC50) in experiment [8], in [9], in experiment [10], in experiment [14], in experiment [15] and in experiment [17] was greater than 1000 nM each time. Further, the half-maximal inhibitory concentration (IC50) in experiment [18] and in experiment [19] was greater than 1000 nM in each case. The No. of entries in [21] was 2. The Time in experiment [21] was 4.1%. The molecule further came in with a Ki in [16] of 200 nM.

As for `CCCCN(CCCC)C(=O)Cc1c(-c2ccc(F)cc2)[nH]c2ccccc12`, the IC50 in experiment [1], in [3], in [4], in [5], in [6] and in experiment [7] was greater than 1000 nM each time. Moreover, the concentration for half-maximal inhibition (IC50) in experiment [8], in experiment [9], in experiment [10], in experiment [11], in experiment [12] and in experiment [13] was greater than 1000 nM in each case. The concentration for half-maximal inhibition (IC50) in experiment [14], in experiment [15], in experiment [17], in [18] and in [19] was greater than 1000 nM in each case. In addition, in experiment [22], the No. of entries is 3.6. In [22], the Time was found to be 8%. The molecule further came in with a Ki in [16] of 45 nM.

Consider `O=C(Cc1c(-c2ccccc2)[nH]c2ccccc12)N1CCCCC1`, for which the IC50 in experiment [1], in experiment [3], in experiment [4], in experiment [5], in [6] and in experiment [7] was greater than 1000 nM in each case. Besides, the IC50 in experiment [8], in experiment [9], in experiment [10], in experiment [14], in experiment [15] and in [17] was greater than 1000 nM throughout. In addition, the IC50 in [18] and in experiment [19] was greater than 1000 nM each time. In addition, the No. of entries in experiment [23] was 2.3. In addition, in experiment [23], the Time stood at 5.7%. Also, in experiment [16], affinity was put at a Ki of 350 nM.

For `CCCCCCN(CCCCCC)C(=O)Cc1c(-c2ccc(F)cc2)[nH]c2ccc(Cl)cc12`, the half-maximal inhibitory concentration (IC50) in experiment [3], in experiment [20], in experiment [4], in [5], in [6] and in experiment [7] was greater than 1000 nM each time. In addition, the IC50 in [8], in experiment [9], in [10], in experiment [11], in experiment [12] and in experiment [13] was greater than 1000 nM throughout. For the same molecule, the IC50 in experiment [14], in experiment [15], in [17], in experiment [18] and in experiment [19] was greater than 1000 nM in each case. The No. of entries in experiment [24] stood at 0.4. In addition, the Time in [24] amounted to 0.4%. This molecule returned a Ki in [16] of 2.3 nM.

With `CCCCCCNC(=O)Cc1c(-c2ccc(F)cc2)[nH]c2ccccc12`, the IC50 in [1], in [3], in experiment [4], in experiment [5], in experiment [6] and in experiment [7] was greater than 1000 nM each time. In addition, the IC50 in experiment [8], in [9], in experiment [10], in experiment [11], in [12] and in experiment [13] was greater than 1000 nM in each case. The 50% inhibitory concentration (IC50) in experiment [14], in experiment [15], in [17], in experiment [18] and in experiment [19] was greater than 1000 nM each time. Further, in [25], the No. of entries was found to be 0.6. In experiment [25], the Time is on record as 1.6%. This molecule also returned a Ki in experiment [16] of 323 nM.

For the molecule `CCCCCCN(CCCCCC)C(=O)Cc1c(-c2ccccc2)[nH]c2ccc(Cl)cc12`, the IC50 in experiment [1], in experiment [3], in experiment [4], in experiment [5], in experiment [6] and in [7] was greater than 1000 nM in each case. Moreover, the 50% inhibitory concentration (IC50) in experiment [8], in [9], in [10], in experiment [14], in [15] and in experiment [17] was greater than 1000 nM each time. Further, the IC50 in experiment [18] and in experiment [19] was greater than 1000 nM throughout. In experiment [26], the No. of entries is 2.3. For the same molecule, in experiment [26], the Time was determined as 4.3%. The Ki in experiment [16] came to 4.1 nM.

For `CCCCCCN(CCCCCC)C(=O)Cc1c(-c2ccc(F)cc2)[nH]c2ccccc12`, the 50% inhibitory concentration (IC50) in experiment [1], in experiment [3], in experiment [4], in experiment [5], in experiment [6] and in [7] was greater than 1000 nM each time. The IC50 in experiment [8], in experiment [9], in experiment [10], in [14], in [15] and in experiment [17] was greater than 1000 nM throughout. Besides, the IC50 in experiment [18] and in experiment [19] was greater than 1000 nM each time. The No. of entries is 2.1 in experiment [27]; 4.9 and 5.5 in experiment [28]. In addition, the Time in experiment [27] is given as 4.5%. Also, in experiment [28], the Time spent is 22 s and 25 s. The molecule also returned a Ki in experiment [16] of 4.4 nM.
